Assay: Toxicity liver stage against HepG2, at 10uM
Format: cell-based
Design: test concentration 10 uM, cell line HepG2-A16-CD81EGFP
Settings: human, HepG2-A16-CD81EGFP cells; read-out: INHIBITION
In short: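 Uninfected HepG2-A16-CD81EGFP cells, 3 × 10^3 per well, 1536-well, plated on prespotted compound at 10 μM final, parasite-free screening media added to match infected plates; puromycin 10 μM positive, DMSO 0.5% negative; run in parallel with 48 h PbLuc assay at 37 °C, 5% CO2; viability by CellTiter-Glo luminescence, normalized to controls.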

Structure (SMILES) | cytotoxicity at 10 µM [%]
O=C(c1ccccc1Cl)N1CCN(CCc2ccccn2)CC1 | 5.75
CC(C)CN1C(=O)COC[C@@H]1[C@H](O)c1ccc(NC(=O)C2CC2)cc1 | 5.76
Cc1c(C2SCC(=O)Nc3c2c(O)nn3C2CCCCC2)cnn1C (stereo not drawn) | 0.618
COc1ccc2c(ccn2CCC(=O)Nc2nc[nH]n2)c1 | -12.6
COc1cccc(OC)c1C(=O)NCC(c1cccn1C)N1CCCC1 (stereo not drawn) | 6.89
CCc1ccccc1NC(=O)C1CN(C(C)=O)C1 | 8.49
O=C(c1cccnc1)N1CC(S(=O)(=O)c2ccc(Cl)cc2)C1 | -0.649
COCC1c2c(cnn2C)CCN1C(=O)c1ccc2c(c1)OCO2 (stereo not drawn) | 3.74
c1cc(CNCC2Cn3nncc3CO2)ccn1 (stereo not drawn) | 6.62
CC(=O)N1CC(=O)N(c2cnn(C)c2)CC12CCN(Cc1ccco1)C2 (stereo not drawn) | 2.41
CC1CCC2(CC1)Nc1ccccc1CO2 (stereo not drawn) | 4.81
O=C(Cc1ccc2c(c1)OCC2)Nc1nc[nH]n1 | -2.94
CN(C)S(=O)(=O)N1CCC2(COCc3cnc(-c4ccccc4)nc32)C1 (stereo not drawn) | -13.6
O=c1cc(CN2CCCC2)nc2n1CCCN(Cc1ccsc1)C2 | -6.44
CCN(Cc1nonc1C)C(=O)c1cc(C(F)(F)F)nn1C | 2.06
COc1cc(NC(=O)NCC2CCCO2)cc(OC)c1OC (stereo not drawn) | -7.71
Cc1nn(C)c2c(N3CCN(C(=O)C4CCCO4)CC3)ncnc12 (stereo not drawn) | 6.42
O=S(=O)(c1ccc(N2CCCCC2)c2nonc12)N1CCCCC1 | 6.74
O=C1CNc2ncnc(N3CCN(Cc4ccccc4)CC3)c2N1 | 9.76
CCn1nc(C)c(NC(=O)c2cc(NC(=O)C3CC3)n(C)n2)c1C | -0.916
Cc1ccc(-c2cc(C(F)(F)F)nc(N3CCOCC3)n2)s1 | 0.452

Structure (SMILES) | cytotoxicity at 10 µM [%]
CN1CCc2nc(C3CCCN(S(=O)(=O)c4ccccc4)C3)ncc2C1 (stereo not drawn) | 2.67
CC(C)Nc1nc(O)cc(C(C)n2ncc3ccccc3c2=O)n1 (stereo not drawn) | 2.81
CCN1CCN(c2cncc(Cl)n2)CC1 | 11.6
CCN1CCCCC1C(=O)N1CCN(C(=O)OC)CC1 (stereo not drawn) | -4.81
CC(C(=O)NCC(C)(C)c1ccc2c(c1)OCO2)n1ccnc1 (stereo not drawn) | 6.36
Cc1cc(C)c(CNc2cnn(CC(O)CN(C)C)c2)c(C)c1 (stereo not drawn) | 15
CN(Cc1nc2ccccc2[nH]1)C(=O)C(C)(C)n1cc(Cl)cn1 | 6.16
Cc1noc(CN(C)c2ccccc2)n1 | 8.82
COc1ccccc1OCC(=O)NS(=O)(=O)c1cccnc1 | -4.69
O=C(c1coc(-c2ccccc2)n1)N1CCS(=O)(=O)CC1 | 11.4
CCNC(=O)NC(=O)C(C)Nc1ccccc1OCCOC (stereo not drawn) | 4
COc1ccc(C(CO)NC(=O)Nc2cccc(F)c2)cc1 (stereo not drawn) | -4.82
Cc1noc(C)c1CN1CCC(N(C)Cc2noc(C(C)C)n2)C1 (stereo not drawn) | -6.37
Cc1ncccc1CNCC1CCc2nnc(C(C)C)n2C1 (stereo not drawn) | -6.27
O=C(CCc1ccc(Cl)s1)N1CCCC(N2CCNC2=O)C1 (stereo not drawn) | 1.09
CCSc1ccc(C(=O)N2CCCCC2C(=O)NC(C)(C)C)cn1 (stereo not drawn) | -7.69
COCc1ccccc1C(=O)N1CCn2c(nnc2C(C)C)C1 | 2.91
CC(NCc1cnc(C2CCC2)s1)c1cccc(-n2ccnc2)c1 (stereo not drawn) | 4.12
Cc1nc(C(C)C)sc1C(=O)NCCn1ccnc1 | 1.28
Cc1nn(C)c(C)c1CC(=O)NCc1cccnc1OC1CCCC1 | -0.527
O=C(NC1(c2nccs2)CCCC1)c1cc(C2CC2)[nH]n1 | 2

Structure (SMILES) | cytotoxicity at 10 µM [%]
CC(C)(C)Oc1ccccc1CNC(=O)C1CCCOC1 (stereo not drawn) | 0.997
CCN(C(=O)NCc1ccc(C)cc1OC)C(C)c1cccnc1 (stereo not drawn) | 6.32
O=C(c1cnccn1)N1CCC(CN2CCOCC2)CC1 | 4.55
Cc1nn(C)c(Oc2cccc(F)c2)c1NC(=O)C1CCCO1 (stereo not drawn) | -7.64
CN(CC1CC1)C(=O)CN(Cc1cccc(O)c1)C1CCC(O)CC1 (stereo not drawn) | -1.21
O=C(Nc1cccnc1)N1CCC(n2ccc(C(F)(F)F)n2)CC1 | -6.08
Cc1cc(N2CCN(CCO)CC2)nc(-c2ccncc2)n1 | -1.25
O=C(c1cnccn1)N1CC[C@H]2C[C@@H](c3ccncn3)O[C@@H]2C1 | -78.5
CN1CCCC2(CCN(C(=O)c3ccncc3)C2)C1 (stereo not drawn) | -68.3
CCCc1cncnc1N1CCC(NCc2ccc(O)cc2)CC1 | 3.8
CCc1cnc(NCc2nc(CSC)no2)nc1 | 7.15
COc1ccc(C)cc1-n1cnnc1C1CCCN(C)C1 (stereo not drawn) | 6.43
CCN1CC(CN(C)Cc2nc(-c3cccc(Cl)c3)oc2C)CC1=O (stereo not drawn) | 6.9
CCc1oc(C(=O)NC(C)Cc2cnccn2)cc1CN1CCCC1 (stereo not drawn) | -5.28
CCN(Cc1noc(C2CCC2)n1)C(=O)c1cn2ccsc2n1 | 5.44
Cc1nn(C)c2ncnc(N3CCC(O)(CN4CCCC4)CC3)c12 | 2.68
Cc1cc(CNc2cncc(C(=O)N(C)C)n2)c2[nH]c(C)c(C)c2c1 | -12.2
CC(C)n1cc(C(=O)N2CCC(n3cc(C(C)(C)C)nn3)CC2)cn1 | 1.19
COc1ccc(/C=C/CN2CCC3(CC2)CN(C)C(=O)O3)cc1 | -2.11
Cc1cc(CN(C)C(=O)C(c2ccccc2F)N(C)C)ccn1 (stereo not drawn) | 2.78
O=C(c1nc(=O)[nH]c2ccccc12)N1CCCC(CC2CC2)(C(=O)O)C1 (stereo not drawn) | 6.56

Structure (SMILES) | cytotoxicity at 10 µM [%]
COCC(NC(=O)c1cc(NC(C)=O)ccc1Cl)c1ccnn1C (stereo not drawn) | -2.22
CC(Cn1cccn1)n1cnc2cccc(F)c2c1=O (stereo not drawn) | -0.288
Cc1nc(N)cc(C2CN(C(=O)c3ccn(C)n3)CCO2)n1 (stereo not drawn) | 0.0241
C=Cn1ncc(CN2C[C@@H]3CCCN3C[C@H]2CCSC)c1C | -4.12
CC(C)c1nc(CN2CCCC2Cn2cncn2)no1 (stereo not drawn) | -7.3
COc1ccc(OC2CCN(C(=O)c3ccc(C)[nH]c3=O)CC2)cc1 | -3.22
CN1CCCCC1c1cncc(Cl)n1 (stereo not drawn) | 0.995
O=S(=O)(NCC1OCCc2cn(CC3CCOCC3)nc21)C1CC1 (stereo not drawn) | 11.2
Cc1ccc(Nc2ncnc3c2CCN(CC2CCOC2)CC3)cc1 (stereo not drawn) | 5.32
Cc1cnc(N2C[C@H]3CCN(CC4CC4)C[C@@H]3C2)nc1 | 7.55
O=C(O)c1cc2c(nc1NCC1CC1)CCN(C1CCOC1)CC2 (stereo not drawn) | 7.83
c1ccc(COC[C@H]2CC[C@H]3[C@H](CCN3Cc3cccnc3)O2)nc1 | -80.2
Cc1noc(C)c1CN1CC[C@H]2OCC[C@@]2(C(=O)N(C)C)C1 | -76.5
CC(C)C(=O)N1CCC2(CN(CC3CCCC3)C2)C1 | 3.86
COCCNC(=O)C1CN(Cc2nccs2)Cc2ccnn2C1 (stereo not drawn) | -72.7
N#Cc1cccc(CN2CC[C@@H]3[C@@H]2CC(=O)N3Cc2ccncc2)c1 | -73.7
O=C(c1cccnc1)N1CCCC2(COCCN(c3ccccc3)C2)C1 (stereo not drawn) | 2.17
CCS(=O)(=O)N1CCCC2(COCCN(c3nnc(C)o3)C2)C1 (stereo not drawn) | 8.88
O=C(COC1CCCC1)N1C[C@@H]2CN(Cc3ccoc3)CCO[C@@H]2C1 | 4.65
CCCS(=O)(=O)N1CCN(CCOC)c2nc(C)ccc2C1 | 8.07
